Screening results: PubChem BioAssay, several laboratories
The list is not random: actives were taken first. Their share in the collection is about 2.5%.
GalR3 antagonist: human GalR3 antagonism; actives 0.44% (n = 360,000); HEK293 GalR3-CNG cAMP membrane potential fluorescence; galR3 body fused to GalR1 C-terminus; inhibition, % at 3 µM; O60755; AID 651719;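 active means inhibition above the screen-wide average plus 3 SD, cut at about 13% in these data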;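 further: forskolin and galanin both at EC90 stimulate the cells; cAMP rise reported by CNG channel membrane potential dye signal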
Target sequence (O60755 1-299 limits assumed): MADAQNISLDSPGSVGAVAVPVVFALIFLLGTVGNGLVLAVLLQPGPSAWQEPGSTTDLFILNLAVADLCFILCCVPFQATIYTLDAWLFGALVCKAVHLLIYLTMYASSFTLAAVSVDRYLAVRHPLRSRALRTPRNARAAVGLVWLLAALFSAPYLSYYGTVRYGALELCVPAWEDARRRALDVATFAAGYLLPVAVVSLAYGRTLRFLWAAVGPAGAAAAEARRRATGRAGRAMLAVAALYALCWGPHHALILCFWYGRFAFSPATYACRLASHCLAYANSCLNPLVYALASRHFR
NR2E3 ag-1: activates human NR2E3 receptor | Q9Y5X4 | CHO-S Gal4-NCOR/VP16-NR2E3 two-hybrid, luciferase | inhibition of corepressor binding, % at 3.98 µM | actives 0.35% (n = 360,000);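 active means inhibition above the mean of all tested compounds plus 3 SD, cut at about 70% in these data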;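 further: higher means lower luciferase signal from less NR2E3 corepressor binding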
Target sequence (Q9Y5X4 whole entry, looked up, the tested form may be a part): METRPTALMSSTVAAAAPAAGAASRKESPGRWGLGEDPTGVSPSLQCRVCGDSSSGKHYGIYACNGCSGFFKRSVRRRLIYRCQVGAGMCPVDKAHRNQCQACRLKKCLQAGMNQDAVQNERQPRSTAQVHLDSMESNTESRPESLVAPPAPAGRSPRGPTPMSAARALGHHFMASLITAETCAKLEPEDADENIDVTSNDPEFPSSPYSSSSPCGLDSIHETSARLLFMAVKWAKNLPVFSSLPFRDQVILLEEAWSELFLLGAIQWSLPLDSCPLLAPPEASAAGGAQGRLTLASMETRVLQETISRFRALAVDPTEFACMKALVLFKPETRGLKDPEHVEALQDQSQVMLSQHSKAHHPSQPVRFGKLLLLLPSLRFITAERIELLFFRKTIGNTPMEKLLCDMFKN
NR2E3 ag-2: activates human photoreceptor nuclear receptor NR2E3; Q9Y5X4; GST-NR2E3/biotin-RetCOR TR-FRET, 1536-well; inhibition of corepressor binding, % at 4.78 µM; actives 0.12% (n = 320,000); AID 2300;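 active means percent inhibition above the cutoff of mean plus 3 SD of all tested compounds, set per screening campaign, cut at about 20% in these data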
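Test system – NR2E3–RetCOR corepressor complex · Quantity – NR2E3 fusion 1.35 nM · Buffer or medium – Tris pH 7.5 · Incubation – Compound–protein incubation for 5 h at 4 °C · Technique – TR-FRET, Eu(K)-anti-GST donor, streptavidin-D2 acceptor, ex 340, em 617/671 nm · Evaluation – percent inhibition of 671/617 nm emission ratio versus biotin and DMSO controls · Plate – 1536-well format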
MsrA inhibitor: inhibitors of bovine MsrA; purified bovine MsrA, absorbance read-out; inhibition, % at 15.5 µM; actives 0.75% (n = 360,000); in the data active means inhibition above about 4.5%
NadD inh: inhibitors of Staphylococcus aureus NadD; purified NadD enzyme, colorimetric absorbance read-out; inhibition, % at 20 µM; actives 0.78% (n = 360,000); AID 602399; in the data active means inhibition above about 26%
MsrA act: bovine methionine sulfoxide reductase A activation; AID 602163; actives 0.3% (n = 360,000); activation, % at 10.6 µM; purified bovine MsrA, absorbance read-out; in the data active means activation above about 7.5%
NadD inh conf: NadD (S. aureus) inhibition, single concentration confirmation. shares compounds with NadD inh. purified S. aureus NadD, colorimetric enzyme assay. inhibition, % at 20 µM. actives 13% (n = 2,000). AID 624309; in the data active means inhibition mostly above about 42%, no sharp cut-off; inactive means mostly below about 42%
Numbers stand for hits; 0 = inactive; - = no result shown.

SMILES | GalR3 antagonist | NR2E3 ag-1 | NR2E3 ag-2 | MsrA inhibitor | NadD inh | MsrA act | NadD inh conf
Cc1ccc(-c2cc(C(=O)Nc3ccc(S(=O)(=O)Nc4nccs4)cc3)c3ccccc3n2)c(C)c1 | 0 | 0 | 0 | 0 | 62.9 | 0 | 52.5
COc1ccc2c(=O)c3c(=O)n(CCc4ccccc4)c(C(C)C)nc3oc2c1 | 0 | 0 | 0 | 0 | 0 | 0 | -
COc1ccc(-c2c(C)nn3c(C)cc(C)nc23)cc1 | 0 | 0 | 0 | 0 | 0 | 0 | -
O=C(Nc1cc([N+](=O)[O-])ccc1O)c1cccc(C(=O)Nc2cc([N+](=O)[O-])ccc2O)c1 | 0 | 0 | 0 | 0 | 48 | 0 | 0
NC(=O)Nc1ccc(C(=O)OCC(=O)N(Cc2ccccc2)C2CCS(=O)(=O)C2)cc1 (stereo not given) | 0 | 0 | 0 | 0 | 0 | 0 | -
CC(Oc1ccccc1F)C(=O)/C=C/N(C)C (stereo not given) | - | 0 | 0 | - | 0 | 0 | -
COc1cc2c(C#N)c(N3CCc4ccccc4C3)nc(N)c2c(N)n1 | 0 | 0 | 0 | 0 | 42 | 0 | 0
CCOC(=O)c1c(NC(=O)Cc2cccs2)sc(C)c1C | 0 | 0 | 0 | 0 | 0 | 0 | -
Cc1ccc(-c2cc(C(=O)Nc3ccc(S(=O)(=O)Nc4ncccn4)cc3)c3ccccc3n2)cc1 | 0 | 0 | 0 | 0 | 33.5 | 0 | 0
COc1ccccc1C(O)(C(=O)NNc1cccc(C)c1)c1ccccc1OC | 0 | 0 | 0 | 0 | 0 | 0 | -
CC(C)OCCCn1c(=N)c(C(N)=S)cc2c(=O)n3ccccc3nc21 | 0 | 0 | 0 | 0 | 25.6 | 0 | 0
O=C(CSc1ccc(C(F)(F)F)cc1[N+](=O)[O-])Nc1ccc2ccccc2c1 | 0 | 0 | 0 | 0 | 0 | 0 | -
CCc1ccc(NC(=O)CSc2nc3[nH]ncc3c(=O)[nH]2)cc1 | 0 | 0 | 0 | 0 | 0 | 0 | -
COc1ccc(Cl)cc1Nc1nc(-c2sc(NC(=O)C(C)(C)C)nc2C)cs1 | 0 | 0 | 0 | 0 | 39 | 0 | 0
Cc1c(C(=O)NNC(=O)c2ccccc2O)oc2ccc(Br)cc12 | 0 | 0 | 0 | 0 | 30.4 | 0 | 55.7
Cn1c2ccccc2c(=O)c2cc(C#CC3=CCCCC3)ccc21 | 0 | 0 | 0 | 0 | 32.1 | 0 | 0
CCCCCCCC(O)CC(CC1CCCCC1)C(=O)NN (stereo not given) | 0 | 0 | 0 | 0 | 0 | 0 | -
O=C(N/N=C/c1ccccn1)c1cc(-c2ccc(Cl)cc2)nc2ccccc12 | 0 | 0 | 0 | 0 | 31.0 | 0 | 0
O=C(Nc1ccc(S(=O)(=O)Nc2nccs2)cc1)/C(=C/c1ccccc1Cl)NC(=O)c1ccccc1 | 0 | 0 | 0 | 0 | 39.2 | 0 | 55.7
Cc1ccc(-c2cc(-c3ccc4c(c3)OCO4)c(C#N)c(N)n2)o1 | 0 | 0 | 0 | 0 | 39.3 | 0 | 0
CC(C)CNC(=O)C(=O)NCC1OCCCN1S(=O)(=O)c1cccs1 (stereo not given) | 0 | 0 | 0 | 0 | 0 | 0 | -
Nc1nc(=S)[nH]c2c1C1(CCCCC1)Cc1ccccc1-2 | 0 | 0 | 0 | 0 | 34.5 | 0 | 0
Cc1nc(N)c(C#N)c(-c2ccc3c(c2)OCO3)c1C | 0 | 0 | - | 0 | 0 | 0 | -
O=C(NNS(=O)(=O)c1ccc2ccccc2c1)c1cc(-c2ccccn2)nc2ccccc12 | 0 | 0 | 0 | 0 | 45.4 | 0 | 49.2
O=C(CCN1C(=O)S/C(=C\c2ccccc2)C1=O)Nc1ccc(S(=O)(=O)Nc2nccs2)cc1 | 0 | 0 | 0 | 0 | 0 | 0 | -
SMILES | GalR3 antagonist | NR2E3 ag-1 | NR2E3 ag-2 | MsrA inhibitor | NadD inh | MsrA act | NadD inh conf
CCc1nc2ccc(C(=O)Nc3ccc(OC)c(OC)c3)cn2c1N(CC)Cc1cccc(Br)c1 | 0 | 0 | - | 0 | 0 | 0 | -
O=C(CSc1nnc(CNc2ccccc2)o1)N1CCc2ccccc21 | 0 | 0 | 0 | 0 | 0 | 0 | -
O=C(NCc1ccco1)C12CN(Cc3ccccc3)CC1C(c1cccc([N+](=O)[O-])c1)=NO2 (stereo not given) | 0 | 0 | 0 | 0 | 36.4 | 0 | 0
C1CN(c2nc3nonc3nc2N2CCOCC2)CCO1 | - | - | 0 | - | - | - | -
CCCOc1ccc(N2C(=O)CC(SC(=N)N3N=C(c4ccccc4)CC3c3ccccc3)C2=O)cc1 (stereo not given) | 0 | 0 | 0 | 0 | 43.4 | 0 | 0
CC(=O)c1sc(NC(=O)c2ccc(Cn3cc(Br)cn3)o2)nc1C | 0 | 0 | 0 | 0 | 0 | 0 | -
O=C1c2cccnc2-c2ncccc21 | 0 | 0 | 0 | 0 | 0 | 0 | -
Cc1c2ccccc2cc[n+]1CCCS(=O)(=O)[O-] | 0 | 0 | 0 | 0 | 0 | 0 | -
Cc1cccn2c(=O)c3cc(S(=O)(=O)c4ccc(F)cc4)c(=N)n(Cc4ccco4)c3nc12 | 0 | 0 | 0 | 0 | 35.1 | 0 | 0
O=c1[nH]c(NNC(=S)NCc2ccccc2)nc2c1C1(CCCCC1)Cc1ccccc1-2 | 0 | 0 | 0 | 0 | 37.0 | 0 | 53.2
Cc1ccccc1OCc1nnc(SCC(=O)Nc2ccc3nc(SCC(=O)Nc4ccccc4)sc3c2)n1C | 0 | 0 | 0 | 0 | 32 | 0 | 0
COc1ccc(NC(=O)CN2CCC3(O)CCCCC3C2c2cc(OC)ccc2OC)cc1 (stereo not given) | 0 | 0 | 0 | 0 | 0 | 0 | -
Cc1ccc(S(=O)(=O)Nc2ccccc2-c2ccccc2NS(=O)(=O)c2ccc(C)cc2)cc1 | 0 | 0 | 0 | 0 | 0 | 0 | -
COc1cc(OC)c2c(-c3ccccc3)cc(=O)oc2c1C(CC(=O)N1CCN(c2ccccc2)CC1)c1ccc(N(C)C)cc1 (stereo not given) | 0 | 0 | 0 | 0 | 30.5 | 0 | 0
Cc1ccc(C(C)C)c(OCc2ccc(C(=O)N/N=C/c3ccc(C(=O)O)cc3)cc2)c1 | 0 | 0 | 0 | 0 | 30.0 | 0 | 0
Cc1ccc2nc(C)c3c(c2c1)OC(C(C)(Cl)Br)C3 (stereo not given) | 0 | 0 | 0 | 0 | 0 | 0 | -
Cc1cc(C)nc(NS(=O)(=O)c2ccc(NC(=O)CN3C(=O)S/C(=C\c4ccccc4)C3=O)cc2)n1 | 0 | 0 | 0 | 0 | 41.2 | 0 | 0
CCN1CCN(Cc2ccc(NC(=O)c3cc(NC(=O)c4cncc(-c5cccs5)c4)cc(OC)c3)cc2C(F)(F)F)CC1 | 0 | 0 | 0 | 0 | 34.3 | 0 | 0
Cc1ccc(CNC(=O)c2ccc(N3CCC4(CC3)CC(c3cccc(Br)c3)=NO4)c(NC(=O)c3ccc(Cl)c([N+](=O)[O-])c3)c2)cc1 | 0 | 0 | - | 0 | 33.7 | 0 | 0
COc1cccc(CNC(=O)[C@H]2CCCN2C(=O)[C@H]2CCCN2C(=O)c2cccc3ccccc23)c1 | 0 | - | - | 0 | - | - | -
O=C(NCc1cccc(Cl)c1)C1CCC(=O)N(CC2CCCCC2)C1 (stereo not given) | 0 | 0 | 0 | 0 | 0 | 0 | -
COc1ccc(Br)cc1/C=c1\sc2nc(-c3ccco3)nn2c1=O | 0 | 0 | 0 | 0 | 40.3 | 0 | 0
O=c1cc(-c2ccc(OCc3ccccc3)cc2)oc2cc(OCc3ccccc3)cc(OCc3ccccc3)c12 | 0 | 0 | - | 0 | 41.6 | 0 | 0
C=CCn1c(=O)/c(=C/c2ccc(C)o2)s/c1=C(/C#N)C(=O)c1ccccc1 | 0 | 0 | 0 | 0 | 30.3 | 0 | 0
